Values after ≈ are worked out from the molar mass of the structure shown. Active and inactive are the calls of the source. The rule behind the calls is not given here.
Assays:
Assay type in all cases: functional
Staphylococcus aureus [1] = assay: Antibacterial activity against Staphylococcus aureus NCIB 8588 after 24 hrs by agar well diffusion method; also: test concentration or dose not given here
How it was run: (§1)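 Agar well diffusion. Clinical isolates were first checked for viability, then grown in nutrient broth for 8 h at 37 °C. About 0.2 ml of broth culture was mixed into 18 ml molten diagnostic sensitivity test agar cooled to 45 °C and poured into plates. Compounds in DMSO went into bored wells, with streptomycin as reference. Plates stood 1 h for diffusion, then were incubated upright at 37 °C for 24 h. Clear inhibition zones were read in mm.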

Escherichia coli [2] = assay: Antibacterial activity against Escherichia coli NCIB 86 after 24 hrs by agar well diffusion method; how it was run: as §1; also: test concentration or dose not given here
Pseudomonas fluorescens = assay: Antibacterial activity against Pseudomonas fluorescens NCIB 3756 after 24 hrs by agar well diffusion method; how it was run: as §1; also: test concentration or dose not given here
Klebsiella pneumoniae [3] = assay: Antibacterial activity against Klebsiella pneumoniae NCIB 418 after 24 hrs by agar well diffusion method; how it was run: as §1; also: test concentration or dose not given here
Bacillus subtilis [4] = assay: Antibacterial activity against Bacillus subtilis NCIB 3610 after 24 hrs by agar well diffusion method; how it was run: as §1; also: test concentration or dose not given here
Bacillus cereus [5] = assay: Antibacterial activity against Bacillus cereus NCIB 6349 after 24 hrs by agar well diffusion method; how it was run: as §1; also: test concentration or dose not given here
Shigella dysenteriae [6] = assay: Antibacterial activity against Shigella dysenteriae after 24 hrs by agar well diffusion method
Pseudomonas aeruginosa = assay: Antibacterial activity against Pseudomonas aeruginosa NCIB 950 after 24 hrs by agar well diffusion method; how it was run: as §1; also: test concentration or dose not given here
Candida albicans = assay: Antifungal activity against Candida albicans after 3 days by agar well diffusion method
Bacillus anthracis [7] = assay: Antibacterial activity against Bacillus anthracis after 72 hrs
[8] = test system: Geobacillus stearothermophilus; assay: Antibacterial activity against Bacillus stearothermophilus NCIB 8222 after 72 hrs; details: NCIB 8222, 72 h
How it was run: (§2)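 MIC by the Russell and Furr method, run on selected Gram-positive and Gram-negative strains. Once the agar had set and its surface had dried, nutrient agar plates were streaked with overnight broth cultures. They were incubated at 37 °C for up to 72 h and scored for presence or absence of growth.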

Bacillus subtilis [9] = assay: Antibacterial activity against Bacillus subtilis NCIB 3610 after 72 hrs; details: NCIB 3610, 72 h; how it was run: as §2
Bacillus cereus [10] = assay: Antibacterial activity against Bacillus cereus NCIB 6349 after 72 hrs; details: NCIB 6349, 72 h; how it was run: as §2
Staphylococcus aureus [11] = assay: Antibacterial activity against Staphylococcus aureus NCIB 8588 after 72 hrs; how it was run: as §2
Escherichia coli [12] = assay: Antibacterial activity against Escherichia coli NCIB 86 after 72 hrs; details: NCIB 86, 72 h; how it was run: as §2
Klebsiella pneumoniae [13] = assay: Antibacterial activity against Klebsiella pneumoniae NCIB 418 after 72 hrs; details: NCIB 418, 72 h; how it was run: as §2
Shigella dysenteriae [14] = assay: Antibacterial activity against Shigella dysenteriae after 72 hrs
How it was run: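 MIC by agar dilution: compound-containing nutrient agar was set and surface-dried, then streaked with overnight broth culture of the clinical isolate. Incubated at 37 °C for up to 72 h and scored for presence or absence of growth. Streptomycin was the reference.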

Bacillus anthracis [15] = assay: Antibacterial activity against Bacillus anthracis after 24 hrs by agar well diffusion method
[16] = test system: Geobacillus stearothermophilus; assay: Antibacterial activity against Bacillus stearothermophilus NCIB 8222 after 24 hrs by agar well diffusion method; how it was run: as §1; also: test concentration or dose not given here

SMILES	inhibition zone (IZ) (Staphylococcus aureus [1]) [mm]	inhibition zone (IZ) (Escherichia coli [2]) [mm]	inhibition zone (IZ) (Pseudomonas fluorescens) [mm]	inhibition zone (IZ) (Klebsiella pneumoniae [3]) [mm]	inhibition zone (IZ) (Bacillus subtilis [4]) [mm]	inhibition zone (IZ) (Bacillus cereus [5]) [mm]	inhibition zone (IZ) (Shigella dysenteriae [6]) [mm]	inhibition zone (IZ) (Pseudomonas aeruginosa) [mm]	inhibition zone (IZ) (Candida albicans) [mm]	MIC (Bacillus anthracis [7]) [µg/mL]	MIC [8] [µg/mL]	MIC (Bacillus subtilis [9]) [µg/mL]	MIC (Bacillus cereus [10]) [µg/mL]	MIC (Staphylococcus aureus [11]; NCIB 8588, 72 h) [µg/mL]	MIC (Escherichia coli [12]) [µg/mL]	MIC (Klebsiella pneumoniae [13]) [µg/mL]	MIC (Shigella dysenteriae [14])	inhibition zone (IZ) (Bacillus anthracis [15]) [mm]	inhibition zone (IZ) [16] [mm]	MIC (Staphylococcus aureus [11])
C/C(=N\Nc1nc2ccccc2[nH]c1=O)c1cc2cc(C)ccc2oc1=O	19	15	0	19	16	25	12	10	10	62.5 (≈ 173 µM)	31.3 (≈ 86.9 µM)	31.3 (≈ 86.9 µM)	7.8 (≈ 21.6 µM)	15.6 (≈ 43.3 µM)	62.5 (≈ 173 µM)	31.3 (≈ 86.9 µM)	62.5 µg/mL (≈ 173 µM)	14	15	
O=c1[nH]c2ccccc2nc1NN=C1CCCC1	0	17	10	14	12	20	12	0	29	125 (≈ 516 µM)	62.5 (≈ 258 µM)	31.3 (≈ 129 µM)	15.6 (≈ 64.4 µM)		31.3 (≈ 129 µM)	15.6 (≈ 64.4 µM)	62.5 µg/mL (≈ 258 µM)	10	14	inactive
O=c1[nH]c2ccccc2nc1N/N=C1\CCCCC1Br (configuration not stated)	13	13	0	12	20	28	15	0	19	15.6 (≈ 46.5 µM)	31.3 (≈ 93.4 µM)	7.8 (≈ 23.3 µM)	7.8 (≈ 23.3 µM)	31.3 (≈ 93.4 µM)	31.3 (≈ 93.4 µM)	31.3 (≈ 93.4 µM)	15.6 µg/mL (≈ 46.5 µM)	19	13	
CC(C)=NNc1nc2ccccc2[nH]c1=O	12	30	0	12	30	24	13	0	31	62.5 (≈ 289 µM)	7.8 (≈ 36.1 µM)	7.8 (≈ 36.1 µM)	15.6 (≈ 72.1 µM)	62.5 (≈ 289 µM)	7.8 (≈ 36.1 µM)	15.6 (≈ 72.1 µM)	31.3 µg/mL (≈ 145 µM)	14	30	
CC12CCC(C/C1=N\Nc1nc3ccccc3[nH]c1=O)C2(C)C (configuration not stated)	11	18	0	16	16	10	0	13	21	125 (≈ 403 µM)	31.3 (≈ 101 µM)	15.6 (≈ 50.3 µM)	62.5 (≈ 201 µM)	62.5 (≈ 201 µM)	15.6 (≈ 50.3 µM)	31.3 (≈ 101 µM)	inactive	5	14	
O=c1[nH]c2ccccc2nc1NN=C1c2ccccc2Cc2ccccc21	14	20	0	21	12	25	0	15	9	31.3 (≈ 88.8 µM)	15.6 (≈ 44.3 µM)	31.3 (≈ 88.8 µM)	7.8 (≈ 22.1 µM)	15.6 (≈ 44.3 µM)	15.6 (≈ 44.3 µM)	7.8 (≈ 22.1 µM)	inactive	14	18	
O=c1[nH]c2ccccc2nc1N/N=C1\CCCCC1Cl (configuration not stated)	12	12	9	13	16	12	0	0	15	31.3 (≈ 108 µM)	31.3 (≈ 108 µM)	15.6 (≈ 53.7 µM)	31.3 (≈ 108 µM)	62.5 (≈ 215 µM)	62.5 (≈ 215 µM)	31.3 (≈ 108 µM)	inactive	14	14	
C/C(=N\Nc1nc2ccccc2[nH]c1=O)c1cc2ccccc2oc1=O	15	30	0	20	32	20	0	0	29	62.5 (≈ 180 µM)	31.3 (≈ 90.4 µM)	7.8 (≈ 22.5 µM)	31.3 (≈ 90.4 µM)	31.3 (≈ 90.4 µM)	31.3 (≈ 90.4 µM)	31.3 (≈ 90.4 µM)	inactive	18	28	
